Test results published in ChEMBL document CHEMBL2040734, “Benzothiazoles: search for anticancer agents” (2012).

What was measured:
Assay type in all cases: functional
MOLT-4 [1] = assay: Cytotoxicity against human MOLT4 cells assessed as cell growth at 10 uM after 48 hrs by sulforhodamine B assay; settings: MOLT-4, 48 h, read-out: Activity
TK-10 = assay: Growth inhibition of human TK10 cells after 48 hrs by sulforhodamine B assay; settings: TK-10, 48 h; for CC50: read-out: LC50 (the source's name)
Method in brief: (§1)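 Adherent NCI-60 lines were grown in RPMI 1640 with 5% FBS and 2 mM L-glutamine, plated at 5000–40,000 cells/well and preincubated 24 h. They were then exposed to five concentrations (0.01–100 µM, from a DMSO stock) for 48 h at 37 °C, 5% CO2. Cells were fixed with cold TCA (10% final, 60 min, 4 °C) and stained with 0.4% SRB. Dye was solubilized in 10 mM Tris base and A515 read. GI50 was derived from time-zero, control and treated absorbances.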

DU-145 = assay: Cytotoxicity against human DU145 cells assessed as cell growth at 100 uM after 48 hrs by sulforhodamine B assay; settings: DU-145, 48 h, read-out: Activity
Method in brief: (§2)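 Five-dose NCI panel run at 0.01, 0.1, 1, 10 and 100 µM. Cells were in RPMI 1640 with 5% FBS and 2 mM L-glutamine, seeded at 5000–40,000 cells/well and pre-incubated 24 h. Drug was diluted from a DMSO stock into medium with 50 µg/ml gentamicin. Exposure was 48 h at 37 °C, 5% CO2. Cells were fixed with cold TCA and stained with 0.4% SRB, read at 515 nm. Percent growth came from time-zero, control and test absorbances.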

COLO 205 = assay: Cytotoxicity against human COLO205 cells assessed as cell growth at 0.1 uM after 48 hrs by sulforhodamine B assay; settings: COLO 205, 48 h, read-out: Activity
Method in brief: (§3)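 NCI-60 five-dose screen. Cells were grown in RPMI 1640 with 5% FBS and 2 mM L-glutamine and preincubated 24 h. Compound (DMSO stock) was tested at 0.01, 0.1, 1, 10 and 100 µM for 48 h at 37 °C. Cells were fixed in situ with cold TCA (final 10%) and stained with 0.4% SRB. A515 was read, and percent growth was calculated against time-zero and control plates.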

NCI-H23 = assay: Cytotoxicity against human NCI-H23 cells assessed as cell growth at 0.1 uM after 48 hrs by sulforhodamine B assay; settings: NCI-H23, 48 h, read-out: Activity
OVCAR-3 = assay: Cytotoxicity against human OVCAR3 cells assessed as cell growth at 10 uM after 48 hrs by sulforhodamine B assay; settings: OVCAR-3, 48 h, read-out: Activity
A498 = assay: Cytotoxicity against human A498 cells assessed as cell growth at 1 uM after 48 hrs by sulforhodamine B assay; settings: A498, 48 h, read-out: Activity; method in brief: as §3
BT-549 = assay: Cytotoxicity against human BT549 cells assessed as cell growth at 0.1 uM after 48 hrs by sulforhodamine B assay; settings: BT-549, 48 h, read-out: Activity; method in brief: as §3
HT-29 = assay: Cytotoxicity against human HT-29 cells assessed as cell growth at 0.01 uM after 48 hrs by sulforhodamine B assay; settings: HT-29, 48 h, read-out: Activity; method in brief: as §2
HOP-62 = assay: Cytotoxicity against human HOP62 cells assessed as cell growth at 0.1 uM after 48 hrs by sulforhodamine B assay; settings: HOP-62, 48 h, read-out: Activity; method in brief: as §2
UACC-62 [2] = assay: Cytotoxicity against human UACC62 cells assessed as cell growth at 0.01 uM after 48 hrs by sulforhodamine B assay; settings: UACC-62, 48 h, read-out: Activity
UACC-62 [3] = assay: Cytotoxicity against human UACC62 cells assessed as cell growth at 1 uM after 48 hrs by sulforhodamine B assay; settings: UACC-62, 48 h, read-out: Activity
MDA-MB-231 = assay: Cytotoxicity against human MDA-MB-231 cells assessed as cell growth at 100 uM after 48 hrs by sulforhodamine B assay; settings: MDA-MB-231, 48 h, read-out: Activity
SK-MEL-28 [4] = assay: Cytotoxicity against human SK-MEL-28 cells assessed as cell growth at 10 uM after 48 hrs by sulforhodamine B assay; settings: SK-MEL-28, 48 h, read-out: Activity
MOLT-4 [5] = assay: Growth inhibition of human MOLT4 cells after 48 hrs by sulforhodamine B assay; settings: MOLT-4, 48 h
Method in brief: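 Leukemia suspension lines were grown in RPMI 1640 with 5% FBS and 2 mM L-glutamine and plated at 5000–40,000 cells/well with 24 h preincubation. They were treated at 0.01, 0.1, 1, 10 and 100 µM (DMSO stock) for 48 h at 37 °C. Settled cells were fixed with 80% TCA (16% final) and stained with 0.4% SRB in 1% acetic acid, then read at 515 nm. GI50 was calculated against time-zero and control wells.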

UO-31 = assay: Cytotoxicity against human UO31 cells assessed as cell growth at 10 '-5 M after 48 hrs by sulforhodamine B assay; settings: UO-31, 48 h, read-out: Activity
Malme-3M = assay: Cytotoxicity against human MALME-3M cells assessed as cell growth at 1 uM after 48 hrs by sulforhodamine B assay; settings: read-out: Activity
M14 = assay: Cytotoxicity against human M14 cells assessed as cell growth at 10 '-5 M after 48 hrs by sulforhodamine B assay; settings: M14, 48 h, read-out: Activity
T47D = assay: Cytotoxicity against human T47D cells assessed as cell growth at 0.1 uM after 48 hrs by sulforhodamine B assay; settings: read-out: Activity
SK-MEL-28 [6] = assay: Growth inhibition of human SK-MEL-28 cells after 48 hrs by sulforhodamine B assay; settings: SK-MEL-28, 48 h; method in brief: as §1
RXF 393 = assay: Cytotoxicity against human RXF393 cells assessed as cell growth at 0.01 uM after 48 hrs by sulforhodamine B assay; settings: RXF 393, 48 h, read-out: Activity
MDA-MB-468 = assay: Cytotoxicity against human MDA-MB-468 cells assessed as cell growth at 10 '-5 M after 48 hrs by sulforhodamine B assay; settings: MDA-MB-468, 48 h, read-out: Activity
NCI-H522 = assay: Cytotoxicity against human NCI-H522 cells assessed as cell growth at 10 '-5 M after 48 hrs by sulforhodamine B assay; settings: NCI-H522, 48 h, read-out: Activity
HCT-15 = assay: Cytotoxicity against human HCT15 cells assessed as cell growth at 0.01 uM after 48 hrs by sulforhodamine B assay; settings: HCT-15, 48 h, read-out: Activity; method in brief: as §2
UACC-257 = assay: Cytotoxicity against human UACC257 cells assessed as cell growth at 10 '-5 M after 48 hrs by sulforhodamine B assay; settings: UACC-257, 48 h, read-out: Activity
NCI-H322M = assay: Cytotoxicity against human NCI-H322M cells assessed as cell growth at 100 uM after 48 hrs by sulforhodamine B assay; settings: read-out: Activity
SF-295 = assay: Cytotoxicity against human SF295 cells assessed as cell growth at 0.1 uM after 48 hrs by sulforhodamine B assay; settings: SF-295, 48 h, read-out: Activity

Compound | growth at 10 µM (MOLT-4 [1]) [%] | GI50 (TK-10) [µM] | TGI (TK-10) [µM] | CC50 (TK-10) [µM] | growth at 100 µM (DU-145) [%] | growth at 0.1 µM (COLO 205) [%] | growth at 0.1 µM (NCI-H23) [%] | growth at 10 µM (OVCAR-3) [%] | growth at 1 µM (A498) [%] | growth at 0.1 µM (BT-549) [%] | growth at 0.01 µM (HT-29) [%] | growth at 0.1 µM (HOP-62) [%] | growth at 0.01 µM (UACC-62 [2]) [%] | growth at 1 µM (UACC-62 [3]) [%] | growth at 100 µM (MDA-MB-231) [%] | growth at 10 µM (SK-MEL-28 [4]) [%] | GI50 (MOLT-4 [5]) [µM] | LC50 (MOLT-4 [5]) [µM] | TGI (MOLT-4 [5]) [µM] | growth at 10 µM (UO-31) [%] | also measured
Clc1cccc(Cl)c1Nc1nc2cccc(Cl)c2s1 | -38 | 1.16 | 2.57 | 5.67 | -85 | 94 | 83 | -96 | 26 | 101 | 100 | 96 | 94 | 51 | -70 | -86 | 1.05 | > 100 | 3.75 | -55.1 | growth at 1 µM (Malme-3M): 52%; growth at 10 µM (M14): -61.3%; growth at 0.1 µM (T47D): 102%; GI50 (SK-MEL-28 [6]): 1.46 µM; LC50 (SK-MEL-28 [6]): 6.02 µM; TGI (SK-MEL-28 [6]): 2.96 µM; growth at 0.01 µM (RXF 393): 94%; growth at 10 µM (MDA-MB-468): -25.6%; growth at 10 µM (NCI-H522): -64%; growth at 0.01 µM (HCT-15): 93%; growth at 10 µM (UACC-257): -33.3%; growth at 100 µM (NCI-H322M): -95%; growth at 0.1 µM (SF-295): 82%
Cc1ccc2nc(Nc3c(C)cccc3C)sc2c1 | 56 | > 100 | > 100 | > 100 | 65 | 112 | 92 | 52 | 53 | 99 | 98 | 98 | 92 | 52 | -6 | 45 | > 100 | > 100 | > 100 | 43.7 | growth at 1 µM (Malme-3M): 57%; growth at 10 µM (M14): 26.2%; growth at 0.1 µM (T47D): 96%; LC50 (SK-MEL-28 [6]): > 100 µM; TGI (SK-MEL-28 [6]): > 100 µM; growth at 0.01 µM (RXF 393): 94%; growth at 10 µM (MDA-MB-468): 2.04%; growth at 10 µM (NCI-H522): 19.7%; growth at 0.01 µM (HCT-15): 95%; growth at 10 µM (UACC-257): 56.1%; growth at 100 µM (NCI-H322M): 69%; growth at 0.1 µM (SF-295): 88%
